This is an account of results in ChEMBL document CHEMBL1124161, “4-Hydroxy-3-quinolinecarboxamides with antiarthritic and analgesic activities” (J Med Chem, 1988).

The structures appear in SMILES notation. Calls of active or inactive are those of the source. The rule behind the calls is not given here.

In general, ED50 refers to the dose that gives a 50% effect, or the effect in half of the subjects. What is called IC50 is the concentration that gives 50% inhibition. A high value points to weaker potency.

Assay [1] concerns Rattus norvegicus. Briefly: Antiinflammatory activity against carrageenan-induced foot edema in rat after oral administration of 25 mg/kg; IA=Inactive. Type of assay: functional, organism-based. More on the design: dose 25 mg/kg. (Carrageenan injected into the paw causes an acute inflammation.)
In assay [2] the test system is Mus musculus. Briefly: Analgesic activity against acetic acid induced writhing test in mouse administered peroral dose of 25 mg/kg; IA=Inactive. In kind it is functional, organism-based. Also on record: dose 25 mg/kg. The method, boiled down:
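Female mice (20–22 g), groups of 10, fasted 7 h; drug given orally 30 min before intraperitoneal injection of 0.2 mL 1% aqueous acetic acid. Stretching/writhing movements counted from minute 5 to 20 after irritant.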
Background: Writhing tests count abdominal constrictions after an irritant is injected.

In assay [3] the target is T1, Polyunsaturated fatty acid 5-lipoxygenase (Rattus norvegicus, UniProt P12527).
T1 sequence (P12527 whole entry): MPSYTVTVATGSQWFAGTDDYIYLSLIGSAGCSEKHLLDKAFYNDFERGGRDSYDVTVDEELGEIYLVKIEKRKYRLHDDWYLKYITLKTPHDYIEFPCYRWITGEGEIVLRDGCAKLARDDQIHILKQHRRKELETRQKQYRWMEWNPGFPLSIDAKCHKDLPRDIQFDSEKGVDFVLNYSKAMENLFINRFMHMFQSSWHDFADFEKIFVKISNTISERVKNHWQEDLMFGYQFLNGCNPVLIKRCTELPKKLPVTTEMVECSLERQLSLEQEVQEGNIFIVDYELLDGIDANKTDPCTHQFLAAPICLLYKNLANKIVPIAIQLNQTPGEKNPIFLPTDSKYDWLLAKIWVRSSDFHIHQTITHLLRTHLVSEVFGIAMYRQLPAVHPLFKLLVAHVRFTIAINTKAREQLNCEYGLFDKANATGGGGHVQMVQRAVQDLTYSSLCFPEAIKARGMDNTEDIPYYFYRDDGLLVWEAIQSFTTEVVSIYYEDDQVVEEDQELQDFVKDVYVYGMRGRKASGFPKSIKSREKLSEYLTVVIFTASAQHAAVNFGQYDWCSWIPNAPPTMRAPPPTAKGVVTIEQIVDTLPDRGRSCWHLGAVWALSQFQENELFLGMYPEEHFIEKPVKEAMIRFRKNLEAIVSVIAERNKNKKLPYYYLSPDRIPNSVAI
Briefly: Inhibition of 5-lipoxygenase from rat peritoneal neutrophils in vitro.

Assay [4] concerns Mus musculus. The experiment in a line: Analgesic activity against acetic acid induced writhing test in mouse after peroral administration. In kind it is functional.
In assay [5] the test system is Rattus norvegicus. Briefly: Antiinflammatory activity against carrageenan-induced foot edema in rat after peroral administration calculated from at least four doses.
Assay [6] relates to Rattus norvegicus. Briefly: (§1) Ulcerogenic effect against gastric ulcer in rat after oral administration. The conditions noted are these: Stomach. Type of assay: functional. In a few lines:
(§2)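 Groups of eight female rats (120–150 g), fasted 24 h, dosed orally; killed 7 h later and stomachs scored. Ulceration index = (mean ulcer degree × rats with ulcers / number of rats) × 100, ulcers being scores above 0.5. ED100 (index 100, max 300) read graphically.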

The target in assay [7] is T2, Cyclooxygenase (Bos taurus, UniProt O62664+O62698).
T2 sequence (O62664 whole entry): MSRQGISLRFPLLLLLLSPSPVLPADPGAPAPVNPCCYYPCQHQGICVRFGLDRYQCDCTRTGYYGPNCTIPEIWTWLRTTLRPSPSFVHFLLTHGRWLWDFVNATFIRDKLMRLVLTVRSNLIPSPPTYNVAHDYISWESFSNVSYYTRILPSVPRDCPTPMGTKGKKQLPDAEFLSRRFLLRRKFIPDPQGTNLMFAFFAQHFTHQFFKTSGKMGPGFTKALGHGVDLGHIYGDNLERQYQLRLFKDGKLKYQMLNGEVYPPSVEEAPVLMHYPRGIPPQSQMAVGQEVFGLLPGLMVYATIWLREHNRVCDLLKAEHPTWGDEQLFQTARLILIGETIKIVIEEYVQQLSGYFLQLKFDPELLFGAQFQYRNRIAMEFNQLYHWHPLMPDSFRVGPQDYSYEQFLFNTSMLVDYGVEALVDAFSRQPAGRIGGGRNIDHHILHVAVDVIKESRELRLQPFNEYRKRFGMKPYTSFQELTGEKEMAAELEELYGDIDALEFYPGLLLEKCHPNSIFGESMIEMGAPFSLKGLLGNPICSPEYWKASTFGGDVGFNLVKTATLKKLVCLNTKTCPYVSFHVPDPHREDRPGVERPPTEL
T2 sequence (O62698 whole entry): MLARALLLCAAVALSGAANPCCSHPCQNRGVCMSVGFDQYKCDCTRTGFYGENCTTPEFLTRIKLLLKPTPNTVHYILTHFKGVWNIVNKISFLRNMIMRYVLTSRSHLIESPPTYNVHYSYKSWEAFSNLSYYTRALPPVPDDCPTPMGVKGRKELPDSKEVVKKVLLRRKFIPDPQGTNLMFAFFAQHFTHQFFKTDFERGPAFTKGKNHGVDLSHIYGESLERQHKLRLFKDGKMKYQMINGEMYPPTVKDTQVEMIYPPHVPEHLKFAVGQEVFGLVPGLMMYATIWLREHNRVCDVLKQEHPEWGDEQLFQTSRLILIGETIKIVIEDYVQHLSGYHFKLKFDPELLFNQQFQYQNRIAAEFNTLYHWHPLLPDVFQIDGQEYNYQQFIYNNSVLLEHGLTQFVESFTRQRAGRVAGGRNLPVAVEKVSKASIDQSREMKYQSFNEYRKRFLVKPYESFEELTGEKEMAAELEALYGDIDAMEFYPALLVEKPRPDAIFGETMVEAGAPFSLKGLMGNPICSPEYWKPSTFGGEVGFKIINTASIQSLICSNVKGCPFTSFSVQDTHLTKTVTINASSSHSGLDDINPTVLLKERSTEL
The experiment in a line: Inhibition of bovine Prostaglandin G/H synthase in seminal vesicle microsomes in vitro.

The subject of assay [8] is Rattus norvegicus. Briefly: Anti-arthritis activity against adjuvant-induced arthritis in rats after peroral administration. In kind it is functional. The conditions noted are these: Rattus norvegicus, po; read-out: ED50. The method, boiled down: (§3)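 Groups of five male Lewis rats, 40–50 days old, given intraplantar injection in right hind paw of 0.6 mg Mycobacterium butyricum in 0.1 mL Bayol 55. Drug given in food from adjuvant day to day 17. Injected and noninjected hind paw volumes measured day 17 against normal controls. ED50 by least-squares curve fitting or Litchfield–Wilcoxon probit.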

The test system of assay [9] is Rattus norvegicus. Briefly: Antiinflammatory activity against carrageenan-induced foot edema in rat after peroral administration calculated from 4 doses. Type of assay: functional. The following applies: po. In a few lines:
(§4)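 Groups of eight male Sprague-Dawley rats (150–180 g) dosed orally at the time of subplantar injection of 0.5 mg carrageenin. Paw volume difference measured before and 5 h after injection. Expressed as ED40, estimated graphically or by Litchfield–Wilcoxon probit analysis.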

In assay [10] the test system is Rattus norvegicus. The description is as §1. In kind it is functional, Stomach. The method, boiled down:
as §2

Assay [11] has as its system Mus musculus. Briefly: Analgesic activity against acetic acid induced writhing test in mouse after peroral administration; range is (3.2-7.9). In kind it is functional. The following applies: po.
Assay [12] concerns Rattus norvegicus. The experiment in a line: Ulcerogenic effect against intestinal ulcer in rats after oral administration of 500 mg/kg; IA=Inactive. Type of assay: functional, organism-based. More on the design: dose 500 mg/kg. In a few lines: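 Nonfasted male rats (150–180 g) killed 24 h after oral dosing; intestinal ulcers scored and ulceration index computed from mean ulcer degree times fraction of rats with ulcers ×100; ED100 (index 100) determined graphically.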

Assay [13] relates to Rattus norvegicus. The experiment in a line: Ulcerogenic effect against intestinal ulcer in rats after oral administration. Type of assay: functional. In a few lines: (§5)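 Nonfasted male rats (150–180 g) killed 24 h after oral dosing, and intestinal ulcers scored. Ulceration index = (mean degree × rats with ulcers / rats) × 100. ED100 (index 100) determined graphically.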

Assay [14] deals with Rattus norvegicus. Briefly: Antiarthritis activity against adjuvant-induced arthritis in rats after peroral administration; range is (1.9-5.3). In kind it is functional. The conditions noted are these: po. In a few lines: as §3
The test system of assay [15] is Rattus norvegicus. The experiment in a line: Antiinflammatory activity against carrageenan-induced foot edema in rat after peroral administration. Type of assay: functional. The following applies: po. In a few lines: as §4
The test system of assay [16] is Rattus norvegicus. The experiment in a line: Ulcerogenic effect against gastric ulcer in rats after oral administration. Type of assay: functional, Stomach. In a few lines:
as §2

In assay [17] the test system is Mus musculus. Briefly: Analgesic activity against acetic acid induced writhing test in mouse after peroral administration (treatment was 6 hr before testing). The following applies: po. In kind it is functional. The method, boiled down: (§6)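 Groups of 10 female mice (20–22 g), fasted 7 h, dosed orally 6 h before ip injection of 0.2 mL 1% aqueous acetic acid. Stretching and writhing movements counted from minute 5 to 20 after irritant. ED50 evaluated graphically or by computerized least-squares curve fitting.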

The subject of assay [18] is Rattus norvegicus. Briefly: Ulcerogenic effect after oral administration (intestinal ulcer). Type of assay: functional. In a few lines:
as §5

Assay [19] has as its system Mus musculus. Briefly: Analgesic activity against acetic acid induced writhing test in mouse after peroral administration, treatment 6 hr before testing. Type of assay: functional. The conditions noted are these: po. In a few lines: as §6
In assay [20] the test system is Rattus norvegicus. The experiment in a line: Ulcerogenic effect after oral administration (gastric ulcer). Type of assay: functional. The method, boiled down: as §2
Assay [21] is filed under the species Rattus norvegicus. The experiment in a line: Antiarthritis activity against adjuvant-induced arthritis in rats. Type of assay: functional. In a few lines: as §3
Assay [22] deals with Rattus norvegicus. The experiment in a line: Antiinflammatory activity against carrageenan-induced foot edema in rat. In kind it is functional. The method, boiled down: as §4
Assay [23] concerns Rattus norvegicus. The experiment in a line: Antiinflammatory activity against carrageenan-induced foot edema in rat after peroral administration of 25 mg/kg; IA means Inactive. Also on record: dose 25 mg/kg. Type of assay: functional, organism-based.
Where [24] appears, read: Mus musculus, po, read-out: ED50.

As for `C=Cc1nc2c(C(F)(F)F)cccc2c(O)c1C(=O)Nc1nccs1`, the ED50 entry in [1] and in [2] was “inactive” each time.

For the compound `O=C(Nc1nccs1)c1c(C(F)(F)F)nc2c(C(F)(F)F)cccc2c1O`, the IC50 in assay [3] is 3 µM; in [7], 0.4 µM. The ED50 in [4] is 0.5 mg/kg; in [4] (setting [24]), 0.5 mg/kg; in [8], 3.8 mg/kg. For the same compound, the ED40 in assay [5] was 3.5 mg/kg. Further, the ED100 in assay [6] was found to be 15 mg/kg.

As to `O=C(Nc1nccs1)c1cnc2c(C(F)(F)F)cccc2c1O`, the ED40 in assay [9] was more than 100 mg/kg. For the same compound, the ED100 in [10] was more than 500 mg/kg. Besides, the ED50 in assay [11] and in [4] (setting [24]) was 5 mg/kg each time. Besides, the IC50 in assay [3] was 35 µM; in [7], 2.8 µM. Moreover, in [12], the ED100 result was “inactive”.

With `CC[C@H](N)c1nc2c(C(F)(F)F)cccc2c(O)c1C(=O)Nc1nccs1`, the ED100 in assay [13] is more than 100 mg/kg; in [16] it was 80 mg/kg. Moreover, the ED50 in [14] was 3.1 mg/kg; in [4] (setting [24]) it was 35 mg/kg; in [8], 5 mg/kg; in assay [17], 30 mg/kg. Besides, the results for the IC50 in assay [3] and in assay [7] were 18 µM and 1.4 µM, respectively. The compound also displayed an ED40 in assay [15] of 10 mg/kg.

Take `CCC(=O)N[C@@H](CC)c1nc2c(C(F)(F)F)cccc2c(O)c1C(=O)Nc1nccs1`: the ED100 in assay [18] is more than 100 mg/kg; in assay [20], more than 300 mg/kg. The ED50 in assay [19] was 4 mg/kg; in assay [4] (setting [24]) it was 20 mg/kg; in [21], 3.5 mg/kg; in [8] it was 3 mg/kg. Besides, the figures for the IC50 in [3] and in assay [7] were 2 µM and 0.4 µM, respectively. In assay [22], this compound had an ED40 of more than 100 mg/kg.

For the compound `COCc1nc2c(C(F)(F)F)cccc2c(O)c1C(=O)Nc1nccs1`, the ED50 in assay [4] (setting [24]) was determined as 25 mg/kg. Besides, the ED50 entry in assay [23] is “inactive”.
